Screens from PubChem.
Hits are enriched below; roughly 2.5% of the tested compounds scored in any of these assays.
E-selectin induc: E-selectin induction on HUVECs; P16581; HUVEC E-selectin immunofluorescence imaging; normalized: neutral wells 0, TNF-alpha wells 100; activation, % at 7.58 µM; actives 0.37% (n = 260,000);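 active = mean E-selectin-positive cell signal at least 10% of the positive control, reached in at least 60% of replicates, without over 20% cell loss; inconclusive = no rule given, readout overlaps actives, possibly toxicity-flagged; inactive = the rest, including those meeting only one limit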
Target sequence (P16581 whole entry, looked up): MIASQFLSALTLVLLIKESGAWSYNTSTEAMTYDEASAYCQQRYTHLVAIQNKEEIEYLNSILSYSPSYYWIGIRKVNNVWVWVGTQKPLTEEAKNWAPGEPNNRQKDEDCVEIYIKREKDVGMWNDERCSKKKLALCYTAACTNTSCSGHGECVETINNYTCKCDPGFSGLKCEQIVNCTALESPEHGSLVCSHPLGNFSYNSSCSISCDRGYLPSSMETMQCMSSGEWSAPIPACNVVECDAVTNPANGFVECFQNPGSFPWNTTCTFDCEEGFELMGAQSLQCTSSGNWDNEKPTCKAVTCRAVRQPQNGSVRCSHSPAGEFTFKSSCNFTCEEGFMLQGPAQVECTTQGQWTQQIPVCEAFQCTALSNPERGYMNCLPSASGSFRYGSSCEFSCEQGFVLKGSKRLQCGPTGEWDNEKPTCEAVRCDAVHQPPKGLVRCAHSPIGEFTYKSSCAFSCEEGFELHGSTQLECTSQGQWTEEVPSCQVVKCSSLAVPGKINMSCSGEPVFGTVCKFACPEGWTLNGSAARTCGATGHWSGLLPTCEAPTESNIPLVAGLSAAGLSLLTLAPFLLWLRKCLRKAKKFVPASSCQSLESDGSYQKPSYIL
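Assay system: HUVEC, human umbilical vein endothelial cells / Amount: 3,000 HUVEC/well / Controls: TNF-alpha positive control, DMSO neutral control / Compound dosing: single concentration / Medium: EGM-2 over gelatin coat / Evaluation: percent E-selectin-positive cells / Signal: immunofluorescence imaging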
S100A4 MyoIIA: blocks human S100A4 binding to myosin IIA peptide; inhibition, % at 10.7 µM; S100A4/TAMRA-MyoIIA peptide fluorescence polarization; P26447; actives 0.14% (n = 360,000);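 active = mean inhibition of at least 70% across replicates, with every replicate also reaching that level; inconclusive = mean inhibition reaches 70% but some replicates fall short; inactive = mean inhibition below 70%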
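Compound dosing: one dose per compound; test system: human S100A4 monomer with TAMRA-labelled myosin IIA peptide; probe or stimulus: TAMRA-labelled myosin IIA heavy-chain peptide probe, 5 nM; medium: HEPES buffer with Ca2+, pH 7.2; schedule: 5 min incubation before reading; benchmarks: neutral control DMSO, positive control TFP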
miR122 inh: blocks miR-122 activity in Huh7 sensor cells; Huh7 miR-122 Renilla luciferase sensor, 48 h; neutral wells = 0, positive control = 100; activation (reporter increase), % at 12.5 µM; actives 0.3% (n = 340,000); AID 602342;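 active = mean replicate activation score at least 90 and every replicate individually at or above 90; inconclusive = only one of the two criteria met; inactive = neither criterion met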;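 note: higher luciferase means less miR-122 activity so hits act as miR-122 inhibitors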
SIRT5 block: inhibitors of human sirtuin-5 desuccinylase. Q9NXA8. Purified SirT5, succinyl-peptide AMC, trypsin-coupled fluorescence. inhibition, % at 15 µM. actives 1.1% (n = 330,000). AID 652115; in the data active = inhibition above about 15%; inconclusive = no clear call, values can overlap the other calls
FGF22 binding: binders of recombinant human FGF22 by thermal shift. Q9HCT0. SYPRO orange fluorescence; percent of sucrose octasulfate shift, DMSO zero. activity (Tm shift, normalised), % at 9.99 µM. actives 1.5% (n = 340,000);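 active = mean Tm shift, scaled 0 neutral to 100 positive control, at about 1.3% or above, every replicate too, limit read from the data; inconclusive = no clear call, values can overlap the other calls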
The depositor's hits bear a star; [ ] = remark or other dose.

`Cc1ccc(S(=O)(=O)N(C)C[C@H]2Oc3ccc(NC(=O)Nc4ccc5c(c4)OCO5)cc3CC(=O)N([C@H](C)CO)C[C@@H]2C)cc1` gave E-selectin induc 2.7, S100A4 MyoIIA -6.5, miR122 inh -2.2[16.7 µM], SIRT5 block -1.7 and FGF22 binding -0.1.
For CC(NC(=O)c1ccccc1N)c1ccccc1 (stereo not given) the results were E-selectin induc 0.9, S100A4 MyoIIA -1.4, SIRT5 block -5.1 and FGF22 binding 43.0*.
CCCC(=O)N1CCC2(CC1)CN(S(=O)(=O)c1ccc(C)cc1)[C@@H](CO)c1[nH]c3cc(OC)ccc3c12 was read as E-selectin induc 0.1, S100A4 MyoIIA -0.4, SIRT5 block -1.9 and FGF22 binding -0.1.
Screening CC(=O)Nc1ccc(Nc2cc(N3CCOCC3)c3nonc3c2[N+](=O)[O-])cc1 returned E-selectin induc 1.3, S100A4 MyoIIA 1.1, miR122 inh -5.3 and SIRT5 block -1.9.
`N#C[C@H]1[C@H](c2ccccc2)[C@@H](CO)N1C(=O)Nc1cccc(F)c1` gave E-selectin induc 1.5, S100A4 MyoIIA 12.7, SIRT5 block -6.0 and FGF22 binding 0.0.
For O=C(c1ccccc1)c1coc2ccc(O)c(Cl)c12 the results were S100A4 MyoIIA 7.4, miR122 inh -4.7, SIRT5 block 21.5* and FGF22 binding 0.2.
`COc1ccc(S(=O)(=O)Nc2ccc3c(c2)CC(=O)N([C@H](C)CO)C[C@H](C)[C@@H](CN(C)CC2CC2)O3)cc1` gave E-selectin induc 0.1, S100A4 MyoIIA 118.4*, miR122 inh 6.5[16.7 µM], SIRT5 block 5.6 and FGF22 binding -0.4.
NC(=O)c1cc(C(=O)c2cccc(Cl)c2Cl)c[nH]1 was read as S100A4 MyoIIA 3.5, miR122 inh -3.9, SIRT5 block -9.9 and FGF22 binding 0.2.
For COc1ccccc1NC(=O)COC(=O)c1c[nH]c(=O)[nH]c1=O the results were E-selectin induc 0.6, S100A4 MyoIIA 3.6 and FGF22 binding 0.1.
`CO[C@H]1CN(C)C(=O)c2cc(NC(C)=O)ccc2OC[C@H](C)N(S(=O)(=O)c2cn(C)cn2)C[C@H]1C` gave E-selectin induc 0.1, S100A4 MyoIIA -2.8, SIRT5 block 23.7* and FGF22 binding -0.2.
Screening CC(C)c1cn(CC[C@H]2CC[C@@H](NS(=O)(=O)Cc3ccccc3)[C@@H](CO)O2)nn1 returned E-selectin induc -0.3, S100A4 MyoIIA -2.1, miR122 inh 9.5[16.7 µM], SIRT5 block 0.1 and FGF22 binding 0.0.
CC(NC(=O)c1ccccc1F)c1ccccc1 (stereo not given) was read as E-selectin induc 0.1, S100A4 MyoIIA 1.6, SIRT5 block 2.1 and FGF22 binding 0.1.
Screening COc1ccc(CN(C)C[C@@H]2Oc3c(NC(=O)c4cc(C)nn4C)cccc3C(=O)N([C@@H](C)CO)C[C@H]2C)cc1 returned E-selectin induc -0.1, S100A4 MyoIIA 2.8, miR122 inh 22.5[16.7 µM], SIRT5 block 2.5 and FGF22 binding 0.0.
Screening COc1ccc(C(Nc2ccccn2)c2c(NC(=O)c3ccco3)sc(C)c2C)cc1OC (stereo not given) returned S100A4 MyoIIA -7.4, miR122 inh 8.5, SIRT5 block 0.3 and FGF22 binding 43.9*.
For CCn1c(CCl)nc2cc(S(=O)(=O)N3CCOCC3)ccc21 the results were E-selectin induc 0.9, S100A4 MyoIIA 0.3, miR122 inh -2.1 and FGF22 binding 43.1*.
Screening COc1cc(OC)cc(C(=O)N/N=C2/SCC(=O)N2Cc2ccco2)c1 returned E-selectin induc -0.8, S100A4 MyoIIA -6.9, miR122 inh 2.2, SIRT5 block 4.0 and FGF22 binding -0.3.
c1ccc2c(c1)[nH]c1nc3nncn3nc12 was read as S100A4 MyoIIA 7.0, miR122 inh -5.8, SIRT5 block 18.3* and FGF22 binding 0.1.
Screening COc1ccc(S(=O)(=O)N2CCOCC2)cc1NC(=O)c1cccc2c(=O)c(C)c(-c3ccccc3)oc12 returned E-selectin induc 0.3, S100A4 MyoIIA 17.3, miR122 inh 1.6, SIRT5 block 26.7* and FGF22 binding -0.1.
C[C@@H]1CN([C@H](C)CO)S(=O)(=O)c2ccc(C#Cc3ccc(F)cc3)cc2O[C@@H]1CN(C)C(=O)NC1CCCCC1 was read as E-selectin induc -4.2, S100A4 MyoIIA -23.3, miR122 inh -0.6[16.7 µM], SIRT5 block 18.7* and FGF22 binding 0.0.
Cc1ccccc1OCc1csc(N)n1 was read as S100A4 MyoIIA -1.3, SIRT5 block -3.7 and FGF22 binding 43.0*.
Screening C[C@H]1CN([C@@H](C)CO)C(=O)Cc2cc(NC(=O)C3CC3)ccc2O[C@@H]1CN(C)Cc1ccc(Cl)c(Cl)c1 returned E-selectin induc -0.3, S100A4 MyoIIA -1.6, miR122 inh 0.2[16.7 µM], SIRT5 block 7.0 and FGF22 binding -0.7.
For Cc1noc(C)c1S(=O)(=O)Nc1ccc2c(c1)C(=O)N([C@H](C)CO)C[C@H](C)[C@H](CN(C)Cc1ccc(C(=O)O)cc1)OCCCC[C@@H](C)O2 the results were E-selectin induc 0.0, S100A4 MyoIIA -8.0, miR122 inh 0.7[16.7 µM], SIRT5 block 0.2 and FGF22 binding 1.4*.
CN1C(=O)/C(=C2\SC(N3CCCCCC3)=NC2=O)c2ccccc21 was read as S100A4 MyoIIA -0.7, miR122 inh 1.9 and SIRT5 block 32.1*.
For O=C(C[C@@H]1CC[C@H]2[C@@H](COC[C@H](O)CN2C(=O)c2ccccc2F)O1)NCc1ccc(Cl)cc1 the results were E-selectin induc -0.1, S100A4 MyoIIA -93.2, miR122 inh 3.6[16.7 µM], SIRT5 block 1.0 and FGF22 binding 0.0.
`COc1ccc(S(=O)(=O)N[C@H]2C=C[C@@H](CC(=O)NCCc3ccncc3)O[C@H]2CO)cc1` gave E-selectin induc -0.5, S100A4 MyoIIA -7.4, SIRT5 block 28.6* and FGF22 binding -0.1.
Screening O=C(CCl)Nc1ccccc1C(=O)NCc1ccccc1 returned S100A4 MyoIIA -0.6, SIRT5 block -6.1 and FGF22 binding 43.0*.
`Cc1ccc(-c2nnc(Nc3ccc(O)cc3)c3ccccc23)cc1S(=O)(=O)NCCO` gave E-selectin induc 0.0, S100A4 MyoIIA -2.3, miR122 inh 48.8, SIRT5 block 5.7 and FGF22 binding -0.6.
